Sampled rows, rich in hits. Any-hit rate of the full collection: about 2.8%.
p47phox inh – blocks human p47phox regulatory protein of NADPH oxidases; inhibition, % at 24.7 µM; 220,000 compounds, 0.53% hits; P14598; p47phox/p22phox peptide binding, fluorescence polarization, 2 h; AID 1274;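 note: 0% = p47phox with labelled peptide and 100% = labelled peptide alone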
eIF4E-4G inh – blocks eIF4E binding to eIF4G. inhibition, % at 21.7 µM. 220,000 compounds, 0.37% hits. TR-FRET eIF4E-eIF4GI(517-606) binding, 2 h. P63073+Q04637;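 note: 0% = full FRET control wells and 100% = background wells lacking eIF4GI fragment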
14-3-3 Bad PPI – disrupts binding of bovine 14-3-3 zeta to phospho-Bad peptide; inhibition, % at 21.7 µM; P63103; 220,000 compounds, 0.71% hits; TR-FRET 14-3-3zeta/Dy647-pBad peptide displacement, 1 h; AID 781;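 active = inhibition above about 70%, limit read from the data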;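 note: 0% = full 14-3-3 plus peptide FRET controls and 100% = background without 14-3-3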
Wee1 degr inh – inhibitors of human Wee1 degradation; 220,000 compounds, 1.2% hits; AID 1321; reporter increase, % at 5 µM; HeLa Luc-Wee1K328M stability, luciferase luminescence; 100% = proteasome inhibitor MG132 effect; P30291;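 active = activation above the mean of all tested compounds plus 3 SD, set per screening run, cut at about 8.8% in these data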;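 note: cells exposed to compound for 20 h before luminescence read; 0% = DMSO alone and 100% = MG132 at 30 µM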
Target sequence (P30291 whole entry K328M): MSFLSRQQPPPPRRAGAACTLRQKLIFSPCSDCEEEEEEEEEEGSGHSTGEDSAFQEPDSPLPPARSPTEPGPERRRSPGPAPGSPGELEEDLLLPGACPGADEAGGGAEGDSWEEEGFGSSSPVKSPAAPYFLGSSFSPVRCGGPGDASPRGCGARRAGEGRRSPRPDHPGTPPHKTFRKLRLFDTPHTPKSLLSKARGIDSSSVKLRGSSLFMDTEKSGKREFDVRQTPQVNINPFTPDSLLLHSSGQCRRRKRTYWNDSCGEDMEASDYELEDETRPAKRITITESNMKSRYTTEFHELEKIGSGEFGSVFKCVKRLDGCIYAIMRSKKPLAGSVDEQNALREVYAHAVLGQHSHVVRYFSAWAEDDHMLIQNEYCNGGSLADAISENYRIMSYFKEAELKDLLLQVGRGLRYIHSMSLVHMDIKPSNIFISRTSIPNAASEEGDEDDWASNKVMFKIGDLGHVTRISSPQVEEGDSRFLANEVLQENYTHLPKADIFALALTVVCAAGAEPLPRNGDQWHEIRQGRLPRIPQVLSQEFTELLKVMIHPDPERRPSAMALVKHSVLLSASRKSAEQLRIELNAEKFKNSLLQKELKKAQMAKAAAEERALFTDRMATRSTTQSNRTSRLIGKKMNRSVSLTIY
RBBP9 inhibitor – blocks human serine hydrolase RBBP9; O75884; recombinant RBBP9, FP-Rh probe fluorescence polarization; inhibition, % at 7.94 µM; 220,000 compounds, 0.2% hits; AID 1515;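 active = inhibition above the campaign mean of all tested compounds plus 3 SD, cut at about 14% in these data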;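 note: plate controls were DMSO wells with RBBP9 for no effect and wells lacking RBBP9 protein for full effect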
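System: RBBP9 protein / Quantity: 2.5 µM RBBP9 dispensing solution, before mixing / Also added: Serine-hydrolase probe FP-Rh, 375 nM pre-mixing / Dosing: 7.94 µM single dose, 0.794% DMSO / Timing: enzyme-compound preincubation 30 min, then probe labeling 45 min, 25 °C / Signal: FP readout at 525/598 nm / Controls: DMSO-treated enzyme wells and wells lacking RBBP9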
Active calls of the source: *.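 Rule for the calls, unless noted: active = inhibition above about 30% (limit read from the data); inactive = the rest.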

Results for O=C1NC(=S)N(c2ccc(F)cc2)C(=O)/C1=C\c1ccoc1 ?
p47phox inh: -168.8; eIF4E-4G inh: 33.9*; 14-3-3 Bad PPI: 76.1*; Wee1 degr inh: -2.7; RBBP9 inhibitor: -4.8

What do the screens show for `CN1CCCC(C(=O)c2ccc(Cl)cc2)C1` (configuration not stated)?
p47phox inh: -12.2; eIF4E-4G inh: 1.5; 14-3-3 Bad PPI: 1.1; Wee1 degr inh: 2.6; RBBP9 inhibitor: -3.7

Results for CCCCOc1ccc(CN2CCN(CC)CC2)cc1 ?
p47phox inh: -8.8; eIF4E-4G inh: 5.9; 14-3-3 Bad PPI: 85.7*; Wee1 degr inh: 0.7; RBBP9 inhibitor: -1.3

How did Cc1cc(OC(=O)N(C)C)nc(-c2ccc(C)c(Cl)c2)n1 do in these assays?
p47phox inh: -4.7; eIF4E-4G inh: 3.0; 14-3-3 Bad PPI: 1.1; Wee1 degr inh: 0.5; RBBP9 inhibitor: -5.5

How did CC1CCCCN1C(=O)c1ccc(N2CC3CC(C2)c2cccc(=O)n2C3)c([N+](=O)[O-])c1 (configuration not stated) do in these assays?
p47phox inh: -3.6; eIF4E-4G inh: 4.5; 14-3-3 Bad PPI: -13.3; Wee1 degr inh: -2.1; RBBP9 inhibitor: -4.6

Results for O=C(C1CC(c2ccc(F)cc2)=NO1)N1CCC2(CC1)OCCO2 (configuration not stated) ?
p47phox inh: -13.7; eIF4E-4G inh: 2.2; 14-3-3 Bad PPI: 2.7; Wee1 degr inh: 2.4; RBBP9 inhibitor: -6.8

Results for Cc1cccc(C)c1OP(N)(=O)OCC(F)(F)F (configuration not stated) ?
p47phox inh: -7.4; eIF4E-4G inh: -4.4; 14-3-3 Bad PPI: 5.8; Wee1 degr inh: 2.5; RBBP9 inhibitor: 0.8

What do the screens show for `C[C@]12CC[C@@H]3c4ccc(O)c(O)c4CC[C@H]3[C@@H]1CC[C@@H]2O`?
p47phox inh: 6.0; eIF4E-4G inh: 42.1*; 14-3-3 Bad PPI: 46.5; Wee1 degr inh: 1.9; RBBP9 inhibitor: -2.3

How did CCOc1ccc(C2CC(c3c(O)n(C)c(=O)n(C)c3=O)=NN2)cc1 (configuration not stated) do in these assays?
p47phox inh: 61.5*; eIF4E-4G inh: -0.9; 14-3-3 Bad PPI: -12.3; Wee1 degr inh: -0.2; RBBP9 inhibitor: -9.9

What do the screens show for `O=S(=O)(c1ccccc1)N1CCCCC1c1cccnc1` (configuration not stated)?
p47phox inh: 43.4*; eIF4E-4G inh: -6.7; 14-3-3 Bad PPI: 9.1; Wee1 degr inh: 4.8; RBBP9 inhibitor: -7.0

Results for CN(C)c1ccc(/C=C2\C(=O)NC(=O)N(Cc3ccc(F)cc3)C2=O)cc1 ?
p47phox inh: 96.6*; eIF4E-4G inh: -0.2; 14-3-3 Bad PPI: 8.3; Wee1 degr inh: 1.6; RBBP9 inhibitor: -9.6

How did Cc1ccc(CN(Cc2ccccc2)C(=S)NCC(=O)N2CCC3(CC2)OCCO3)o1 do in these assays?
p47phox inh: -2.5; eIF4E-4G inh: 80.3*; 14-3-3 Bad PPI: -4.7; Wee1 degr inh: 3.3; RBBP9 inhibitor: -6.6

What do the screens show for `O=C1NC(=O)C(CCc2ccncc2)(Cc2ccc([N+](=O)[O-])cc2)C(=O)N1`?
p47phox inh: -9.8; eIF4E-4G inh: 10.1; 14-3-3 Bad PPI: -3.2; Wee1 degr inh: 1.0; RBBP9 inhibitor: -9.6

Results for CC(=O)c1c(C)n(Cc2ccccc2Cl)c2ccc(O)cc12 ?
p47phox inh: 115.3*; eIF4E-4G inh: 1.4; 14-3-3 Bad PPI: -2.8; Wee1 degr inh: 0.1; RBBP9 inhibitor: -6.0

Results for O=c1[nH]c(=S)[nH]c(O)c1C(c1ccccn1)c1c(O)[nH]c(=S)[nH]c1=O ?
p47phox inh: -8.1; eIF4E-4G inh: 1.2; 14-3-3 Bad PPI: 10.2; Wee1 degr inh: 2.7; RBBP9 inhibitor: -6.6

How did CN1/C(=C\C=C\C2=[N+](C)c3ccc4ccccc4c3C2(C)C)C(C)(C)c2ccccc21 do in these assays?
p47phox inh: -249.1; eIF4E-4G inh: -169.0; 14-3-3 Bad PPI: -106.2; Wee1 degr inh: -4.2; RBBP9 inhibitor: 131.6*

How did O=C(C1CC(c2ccc(Cl)c(Cl)c2)=NO1)N1CCC2(CC1)OCCO2 (configuration not stated) do in these assays?
p47phox inh: -1.1; eIF4E-4G inh: -1.1; 14-3-3 Bad PPI: 16.2; Wee1 degr inh: 9.8*; RBBP9 inhibitor: -7.6

Assay outcomes: PubChem BioAssay, several laboratories
